Test results reported in ChEMBL document CHEMBL1123441, “Carrier-linked primaquine in the chemotherapy of malaria” (J Med Chem, 1986).
Several values for one entry are separate records, joined by “and”; a condition that tells them apart may be missing. Identical values can stand only once.

Experiments:
Mus musculus [1] = assay: Free and protein-conjugated compound is evaluated for curative effect, at the 8 mg/kg; assay type: functional
In short: (§1)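 Female A/J mice (~20 g, groups of 6–8) inoculated via tail vein with 10^4 Plasmodium berghei sporozoites. Drug, conjugate or carrier alone in 0.5 mL PBS given intravenously 2–3 h later; doses as mg primaquine base/kg. Giemsa-stained thin blood smears were read up to day 12, and mice without parasitemia by day 12 were scored cured. An untreated control group was run per experiment. CPD50 came from probit-transformed dose–response data, with results pooled from at least two experiments.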

Mus musculus [2] = assay: Free and protein-conjugated compound is evaluated for curative effect, at the 14.5 mg/kg; assay type: functional; in short: as §1
Mus musculus [3] = assay: Free and protein-conjugated compound is evaluated for curative effect, at the 7 mg/kg; assay type: functional; in short: as §1
[4] = (§2) Compound is evaluated for acute lethal toxicity by intravenous administration; assay type: organism-based; conditions: mouse, in vivo
In short: (§3)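 Noninfected mice in groups of eight, given a single intravenous injection of varying doses (mg primaquine base/kg) of free or protein-coupled drug. Highest conjugate dose was limited by solubility.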

Mus musculus [5] = assay: as §2; assay type: organism-based; conditions: in vivo; in short: as §3
Mus musculus [6] = species on record: Mus musculus; assay: Compound is evaluated for therapeutic efficacy; assay type: ADME, organism-based; conditions: in vivo; in short: as §1
[7] = Ratio of LD50 (lethal toxicity in mice) to that of CPD50 (therapeutic efficacy); assay type: organism-based; conditions: mouse, in vivo
In short: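 Therapeutic index as LD50/CPD50 (mg primaquine base/kg). LD50 came from probit analysis of deaths after intravenous dosing of noninfected mice, groups of eight. CPD50 came from probit analysis of cure (no parasitemia by day 12) in A/J mice given intravenous drug 2–3 h after intravenous inoculation of 10^4 P. berghei sporozoites.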

Mus musculus [8] = assay: Free and protein-conjugated compound is evaluated for curative effect, at the 9.5 mg/kg; assay type: functional; in short: as §1
Mus musculus [9] = assay: Free and protein-conjugated compound is evaluated for curative effect, at the 11 mg/kg; assay type: functional; in short: as §1

COc1cc(NC(C)CCCN)c2ncccc2c1 (centres undefined) [PRIMAQUINE]
Cure (Mus musculus [1]): 13%
Cure (Mus musculus [2]): 69%
Cure (Mus musculus [3]): 0%
LD50 [4]: 16 mg/kg
LD10 (Mus musculus [5]): 13 mg/kg
CPD50 (Mus musculus [6]): 13 mg/kg and 20 mg/kg
selectivity ratio [7]: 1.2
Cure (Mus musculus [8]): 13%
Cure (Mus musculus [9]): 20%
